A short description of assay [1]: Inhibition of PKA assessed as residual activity at 10 uM. A digest of the protocol:
(§1)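 Panel screen by radioactive kinase assay at a single inhibitor concentration. Score is the percent activity remaining relative to DMSO controls (100%).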

Assay [2] deals with Mitogen-activated protein kinase kinase kinase 11 (Homo sapiens) (UniProt Q16584). The assay can be described thus: Inhibition of MLK3 assessed as residual activity at 10 uM. In a few lines: as §1
Assay [3] is described as follows: Inhibition of AMPK assessed as residual activity at 10 uM. In a few lines:
(§2)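 Kinase panel screen run as a radioactive activity assay at single compound concentration. Score reported as percent activity remaining relative to DMSO controls (100%).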

Assay [4] concerns the target T1, Serine/threonine-protein kinase BRSK1 (Homo sapiens) (UniProt Q8TDC3).
T1 sequence (whole entry): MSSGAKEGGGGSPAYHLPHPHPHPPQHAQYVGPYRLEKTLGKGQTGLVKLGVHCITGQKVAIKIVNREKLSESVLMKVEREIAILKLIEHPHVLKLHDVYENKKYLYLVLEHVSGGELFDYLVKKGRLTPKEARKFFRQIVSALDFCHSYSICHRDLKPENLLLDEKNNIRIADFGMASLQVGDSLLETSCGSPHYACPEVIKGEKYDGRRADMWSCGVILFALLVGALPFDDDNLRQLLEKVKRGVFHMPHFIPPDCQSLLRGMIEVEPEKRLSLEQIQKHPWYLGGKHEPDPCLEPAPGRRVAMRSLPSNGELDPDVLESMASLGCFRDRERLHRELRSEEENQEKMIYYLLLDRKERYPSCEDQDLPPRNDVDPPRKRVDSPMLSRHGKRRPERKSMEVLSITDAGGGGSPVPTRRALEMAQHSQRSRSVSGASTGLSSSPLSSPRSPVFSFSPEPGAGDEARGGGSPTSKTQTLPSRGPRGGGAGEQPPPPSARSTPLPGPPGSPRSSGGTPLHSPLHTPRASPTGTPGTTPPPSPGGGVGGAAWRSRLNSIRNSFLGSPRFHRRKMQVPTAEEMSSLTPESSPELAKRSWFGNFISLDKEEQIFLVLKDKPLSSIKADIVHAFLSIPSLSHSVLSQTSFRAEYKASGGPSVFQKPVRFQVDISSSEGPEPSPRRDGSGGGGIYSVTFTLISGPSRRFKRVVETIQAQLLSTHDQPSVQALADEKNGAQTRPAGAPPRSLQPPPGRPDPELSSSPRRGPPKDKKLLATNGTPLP
The assay can be described thus: Inhibition of BRSK1 assessed as residual activity at 10 uM. A digest of the protocol:
as §2

Assay [5] has as its target Mitogen-activated protein kinase 3 (Homo sapiens) (UniProt P27361). The assay can be described thus: Inhibition of ERK1 assessed as residual activity at 10 uM. In a few lines:
as §2

Assay [6] addresses T2, MAP kinase-activated protein kinase 5 (Homo sapiens) (UniProt Q8IW41).
T2 sequence (whole entry): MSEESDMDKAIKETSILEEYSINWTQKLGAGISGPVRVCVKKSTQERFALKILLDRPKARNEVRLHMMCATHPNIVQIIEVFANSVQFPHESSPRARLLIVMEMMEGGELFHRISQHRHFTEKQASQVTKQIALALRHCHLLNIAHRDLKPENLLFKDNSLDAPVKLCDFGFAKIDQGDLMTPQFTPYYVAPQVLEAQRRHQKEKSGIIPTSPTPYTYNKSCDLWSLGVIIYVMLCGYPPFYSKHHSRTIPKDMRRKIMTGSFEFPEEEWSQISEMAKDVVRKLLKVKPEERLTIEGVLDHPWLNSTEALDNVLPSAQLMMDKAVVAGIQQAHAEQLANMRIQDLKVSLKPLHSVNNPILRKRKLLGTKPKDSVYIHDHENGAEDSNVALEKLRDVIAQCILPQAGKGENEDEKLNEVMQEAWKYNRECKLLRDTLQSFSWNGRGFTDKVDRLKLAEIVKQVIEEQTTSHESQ
The assay can be described thus: Inhibition of PRAK assessed as residual activity at 10 uM. A digest of the protocol: as §1

The target in assay [7] is Dual specificity tyrosine-phosphorylation-regulated kinase 1A (Homo sapiens) (UniProt Q13627). The assay can be described thus: Inhibition of DYRK1A assessed as residual activity at 10 uM. A digest of the protocol:
as §2

Assay [8] has as its target Serine/threonine-protein kinase PAK 5 (Homo sapiens) (UniProt Q9P286). The assay can be described thus: Inhibition of PAK5 assessed as residual activity at 10 uM. A digest of the protocol:
as §1

The target in assay [9] is T3, NUAK family SNF1-like kinase 1 (Homo sapiens) (UniProt O60285).
T3 sequence (whole entry): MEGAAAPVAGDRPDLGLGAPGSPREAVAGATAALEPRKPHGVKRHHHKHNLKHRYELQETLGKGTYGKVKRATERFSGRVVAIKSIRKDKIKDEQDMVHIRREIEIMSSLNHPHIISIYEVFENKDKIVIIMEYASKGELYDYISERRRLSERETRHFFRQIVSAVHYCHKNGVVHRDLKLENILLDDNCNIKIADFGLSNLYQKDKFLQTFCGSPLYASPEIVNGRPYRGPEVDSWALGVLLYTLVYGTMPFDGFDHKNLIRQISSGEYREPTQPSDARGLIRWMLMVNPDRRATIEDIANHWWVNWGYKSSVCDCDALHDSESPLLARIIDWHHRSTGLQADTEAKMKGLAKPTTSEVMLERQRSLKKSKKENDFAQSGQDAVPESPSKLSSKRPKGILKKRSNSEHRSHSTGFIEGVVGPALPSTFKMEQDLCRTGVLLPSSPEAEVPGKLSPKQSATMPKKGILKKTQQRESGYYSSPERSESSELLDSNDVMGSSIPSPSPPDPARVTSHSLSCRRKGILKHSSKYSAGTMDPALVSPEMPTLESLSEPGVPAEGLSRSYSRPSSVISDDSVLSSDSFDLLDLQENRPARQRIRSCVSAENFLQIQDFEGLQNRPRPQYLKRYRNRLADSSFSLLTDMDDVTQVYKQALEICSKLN
The assay can be described thus: Inhibition of NUAK1 assessed as residual activity at 10 uM. In a few lines: as §1

Assay [10] deals with Serine/threonine-protein kinase N2 (Homo sapiens) (UniProt Q16513). The assay can be described thus: Inhibition of PRK2 assessed as residual activity at 10 uM. In a few lines: as §1
Sequence of Serine/threonine-protein kinase N2 (Homo sapiens) (Q16513 whole entry, looked up): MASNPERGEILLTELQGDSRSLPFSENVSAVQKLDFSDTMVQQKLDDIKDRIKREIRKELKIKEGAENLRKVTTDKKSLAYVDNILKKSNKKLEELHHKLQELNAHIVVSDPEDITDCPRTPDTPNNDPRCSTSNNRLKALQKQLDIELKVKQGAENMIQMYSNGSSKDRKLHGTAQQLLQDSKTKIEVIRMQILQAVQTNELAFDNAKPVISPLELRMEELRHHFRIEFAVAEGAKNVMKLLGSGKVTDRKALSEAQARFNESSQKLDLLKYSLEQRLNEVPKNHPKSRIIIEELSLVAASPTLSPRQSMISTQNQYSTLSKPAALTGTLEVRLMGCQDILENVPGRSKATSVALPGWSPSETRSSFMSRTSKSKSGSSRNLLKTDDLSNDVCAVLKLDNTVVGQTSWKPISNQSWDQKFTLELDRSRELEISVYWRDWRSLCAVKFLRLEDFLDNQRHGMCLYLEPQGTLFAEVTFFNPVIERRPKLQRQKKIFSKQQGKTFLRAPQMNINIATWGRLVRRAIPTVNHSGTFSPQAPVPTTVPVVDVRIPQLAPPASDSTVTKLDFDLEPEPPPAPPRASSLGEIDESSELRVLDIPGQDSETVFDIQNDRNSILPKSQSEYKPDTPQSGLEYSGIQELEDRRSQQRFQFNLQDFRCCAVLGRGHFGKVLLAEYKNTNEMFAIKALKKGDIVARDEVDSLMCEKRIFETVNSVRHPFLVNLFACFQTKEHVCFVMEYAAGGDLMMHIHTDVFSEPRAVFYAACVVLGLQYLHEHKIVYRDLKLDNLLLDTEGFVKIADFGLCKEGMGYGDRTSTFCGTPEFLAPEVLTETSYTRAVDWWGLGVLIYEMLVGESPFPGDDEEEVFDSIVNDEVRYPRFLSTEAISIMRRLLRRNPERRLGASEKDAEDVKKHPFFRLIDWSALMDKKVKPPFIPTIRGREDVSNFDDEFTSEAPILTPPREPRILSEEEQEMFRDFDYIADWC
Assay [11] deals with T4, Interleukin-1 receptor-associated kinase 4 (Homo sapiens) (UniProt Q9NWZ3).
T4 sequence (whole entry): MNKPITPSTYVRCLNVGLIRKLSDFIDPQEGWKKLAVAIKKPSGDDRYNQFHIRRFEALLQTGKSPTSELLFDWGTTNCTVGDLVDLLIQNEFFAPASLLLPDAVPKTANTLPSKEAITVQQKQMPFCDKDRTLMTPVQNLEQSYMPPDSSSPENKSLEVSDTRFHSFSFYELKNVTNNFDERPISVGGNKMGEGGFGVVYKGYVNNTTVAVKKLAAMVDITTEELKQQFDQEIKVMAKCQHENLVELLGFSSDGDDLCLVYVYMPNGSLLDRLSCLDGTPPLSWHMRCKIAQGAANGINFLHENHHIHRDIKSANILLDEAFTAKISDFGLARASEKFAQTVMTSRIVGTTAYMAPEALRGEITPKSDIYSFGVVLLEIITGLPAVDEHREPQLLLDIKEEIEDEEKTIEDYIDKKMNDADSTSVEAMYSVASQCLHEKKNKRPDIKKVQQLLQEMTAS
The assay can be described thus: Inhibition of IRAK4 assessed as residual activity at 10 uM. A digest of the protocol: as §2

Sequence of Mitogen-activated protein kinase kinase kinase 11 (Homo sapiens) (Q16584 whole entry, looked up): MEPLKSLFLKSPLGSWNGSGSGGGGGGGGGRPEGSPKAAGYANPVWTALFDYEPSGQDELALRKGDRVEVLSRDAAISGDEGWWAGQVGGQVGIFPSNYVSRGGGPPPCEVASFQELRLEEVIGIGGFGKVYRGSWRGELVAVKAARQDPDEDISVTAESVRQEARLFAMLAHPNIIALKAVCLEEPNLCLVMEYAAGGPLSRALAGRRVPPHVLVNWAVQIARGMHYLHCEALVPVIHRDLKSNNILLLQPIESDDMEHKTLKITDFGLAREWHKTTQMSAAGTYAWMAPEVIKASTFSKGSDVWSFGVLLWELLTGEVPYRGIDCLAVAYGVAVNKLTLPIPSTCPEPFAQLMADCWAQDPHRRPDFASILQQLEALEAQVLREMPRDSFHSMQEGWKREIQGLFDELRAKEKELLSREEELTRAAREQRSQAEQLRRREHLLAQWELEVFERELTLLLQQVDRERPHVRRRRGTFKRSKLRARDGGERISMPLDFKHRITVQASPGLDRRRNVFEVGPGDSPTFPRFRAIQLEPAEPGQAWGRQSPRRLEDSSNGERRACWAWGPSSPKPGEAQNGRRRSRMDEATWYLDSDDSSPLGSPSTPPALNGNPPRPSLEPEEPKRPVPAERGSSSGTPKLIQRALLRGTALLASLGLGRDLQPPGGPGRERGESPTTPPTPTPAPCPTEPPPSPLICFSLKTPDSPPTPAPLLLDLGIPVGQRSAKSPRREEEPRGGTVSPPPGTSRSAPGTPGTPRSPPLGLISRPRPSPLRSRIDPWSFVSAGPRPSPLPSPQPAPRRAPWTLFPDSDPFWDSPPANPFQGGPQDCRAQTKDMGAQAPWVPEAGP
Sequence of Mitogen-activated protein kinase 3 (Homo sapiens) (P27361 whole entry): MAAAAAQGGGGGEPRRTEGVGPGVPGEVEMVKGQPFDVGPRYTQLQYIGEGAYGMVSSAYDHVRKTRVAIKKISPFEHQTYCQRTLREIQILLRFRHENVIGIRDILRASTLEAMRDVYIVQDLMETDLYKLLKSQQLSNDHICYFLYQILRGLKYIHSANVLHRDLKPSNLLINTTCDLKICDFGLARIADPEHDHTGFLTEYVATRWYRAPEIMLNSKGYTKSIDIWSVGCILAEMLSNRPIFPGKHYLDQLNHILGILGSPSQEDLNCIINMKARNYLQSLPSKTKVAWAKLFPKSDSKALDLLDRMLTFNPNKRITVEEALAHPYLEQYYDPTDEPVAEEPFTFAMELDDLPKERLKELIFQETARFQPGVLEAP
Sequence of Serine/threonine-protein kinase PAK 5 (Homo sapiens) (Q9P286 whole entry, looked up): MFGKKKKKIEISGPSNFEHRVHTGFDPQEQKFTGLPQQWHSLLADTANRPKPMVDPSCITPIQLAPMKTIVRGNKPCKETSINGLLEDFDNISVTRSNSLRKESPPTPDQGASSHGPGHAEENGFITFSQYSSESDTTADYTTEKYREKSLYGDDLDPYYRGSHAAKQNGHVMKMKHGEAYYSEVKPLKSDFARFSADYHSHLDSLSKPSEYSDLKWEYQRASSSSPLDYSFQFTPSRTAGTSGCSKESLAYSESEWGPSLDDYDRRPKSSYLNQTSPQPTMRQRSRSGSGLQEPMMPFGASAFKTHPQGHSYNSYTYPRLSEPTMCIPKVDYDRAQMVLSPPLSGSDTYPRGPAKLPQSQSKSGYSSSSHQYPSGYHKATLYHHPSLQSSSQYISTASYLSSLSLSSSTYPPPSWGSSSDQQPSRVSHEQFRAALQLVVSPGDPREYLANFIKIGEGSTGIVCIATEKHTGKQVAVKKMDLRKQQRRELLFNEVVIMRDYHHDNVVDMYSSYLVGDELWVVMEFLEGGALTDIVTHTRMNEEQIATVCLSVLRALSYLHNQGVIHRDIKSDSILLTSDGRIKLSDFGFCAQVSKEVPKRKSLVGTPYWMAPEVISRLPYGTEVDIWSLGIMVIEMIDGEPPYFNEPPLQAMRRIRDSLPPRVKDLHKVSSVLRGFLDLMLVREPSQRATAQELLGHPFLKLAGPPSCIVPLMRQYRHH

With `CN(C)C/C=C/C(=O)Nc1ccc2c(C#N)cnc(Nc3cccc(Br)c3)c2c1`, the Activity in assay [1] worked out at 100%; in assay [2] it was 86%; in assay [3] it was 86%; in assay [4], 95%; in assay [5], 83%; in assay [6], 88%. The Activity came out at 60% in assay [7]; 86% in assay [8]; 100% in [9]; 100% in assay [10]; 93% in assay [11].

Turning to `CN1CCN(CCC(=O)Nc2ccc3c(C#N)cnc(Nc4cccc(Br)c4)c3c2)CC1`, the Activity was 100% in assay [1]; 87% in [2]; 77% in assay [3]; 89% in assay [4]; 85% in [5]; 100% in assay [6]. Further, the Activity was found to be 79% in assay [7]; 85% in [8]; 94% in assay [9]; 90% in assay [10]; 100% in assay [11].

On to `CN(C)CCCC(=O)Nc1ccc2c(C#N)cnc(Nc3cccc(Br)c3)c2c1`, for which the Activity in assay [1] amounted to 100%; in assay [2] it was 100%; in assay [3] it was 79%; in assay [4] it was 66%; in assay [5], 93%; in [6] it was 100%. For the same compound, the Activity in assay [7] amounted to 75%; in [8], 89%; in [9], 86%; in [10] it was 98%; in [11], 98%.

Source of the values: ChEMBL document CHEMBL1641579, “Synthesis and biological evaluation of 7-substituted-1-(3-bromophenylamino)isoquinoline-4-carbonitriles as inhibitors of myosin light chain kinase and epidermal growth factor receptor” (Bioorg Med Chem, 2011).
